Measurements collected from several papers.
Protocols differ between the studies behind these lines.
Target: Calcium/calmodulin-dependent protein kinase type 1B (PNCK, Homo sapiens, UniProt Q6P2M8)

COc1cc(Cl)c(C(=O)N[C@@H](CN[C@H]2CC[C@@H](N)CC2)Cc2ccc(C#N)cc2)cc1-c1ccc(CN[C@H](C)c2ccc(C)cc2)o1
remaining activity (enzyme activity, inhibitor; 1 µM): 98%

CN([C@@H]1CCc2c(CC(=O)O)c3ccccc3n2C1)S(=O)(=O)c1ccc(F)cc1
remaining binding (cell-free assay, competition with immobilised ligand; 1 µM): 87%

CN(CCCC(F)(F)F)c1nccc(-c2cnn3ncccc23)n1
remaining binding (binding; 1 µM): 100%

Nc1ncnc2occ(-c3ccc(NC(=O)Nc4cc(C(F)(F)F)ccc4F)cc3)c12
remaining signal (cell-free assay; 20 µM): 0.5%

N#CCCc1ccc2c(c1)-c1[nH]c3ccc([N+](=O)[O-])cc3c1CC(=O)N2
remaining signal (cell-free assay; 0.5 µM): 107%

Cc1ccc(C(=O)Nc2ccc(CN3CCN(C)CC3)c(C(F)(F)F)c2)cc1C#Cc1cnc2cccnn12
remaining signal (cell-free assay; 23.5 nM): 89%

CCc1ccccc1C(=O)Nc1n[nH]c2c(C)c(F)c(C3C(C#N)=C(C)N(C)C(C)=C3C#N)cc12
remaining binding (cell-free assay, competition with immobilised ligand; 1 µM): 100%

Cc1sc(C(=O)NC2COC2)cc1-n1cc(NC(=O)Nc2c(F)cccc2Cl)cn1
remaining activity (enzyme activity, inhibitor; 10 µM): 74.1%

CN1CC(Oc2cnc(C#N)cc2-c2ccn3nc(NC(=O)C4CC4)cc3c2)C1
inhibition (enzyme activity, inhibitor; 1 µM): -21%

O=C(Nc1cnn(-c2csc(C(=O)NC3COC3)c2)c1)Nc1ccccc1Cl
remaining activity (enzyme activity, inhibitor; 5 µM): 92.1%

CC(C)(O)[C@H]1CC[C@H](Nc2ccc3ncc(-c4cccc(C(F)(F)F)c4)n3n2)CC1
remaining activity (enzyme activity, inhibitor; 1 µM): 100%
